Test results reported in ChEMBL document CHEMBL4765352, “Discovery of AdipoRon analogues as novel AMPK activators without inhibiting mitochondrial complex I” (Eur J Med Chem, 2020).
The source made the active and inactive calls. The calls are words filed in the database; no cut-off is given here.

Columns and labels:
[1] = Toxicity in db/db mouse assessed as effect on serum AST level at 100 mg/kg, ig administered for 10 weeks; type: organism-based; conditions: in vivo, po, 1680 h
Outline: (§1)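 db/db mice, 5 weeks old, grouped by matching baseline blood glucose and body weight. Dosed intragastrically once daily at 100 mg/kg in 0.5% methylcellulose; vehicle-treated db/db and db/m mice served as controls. Body weight and fasting blood glucose measured weekly. Serum ALT and AST measured after 10 weeks. Data given as mean ± SEM.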

BEAS-2B = assay: Activation of AMPK in human BEAS-2B cells harboring wild type LKB1; type: cell-based; conditions: filed as activator
Mus musculus [2] = species: Mus musculus; assay: Improvement in lipid homeostasis in db/db mouse assessed as effect on serum total cholesterol level; type: functional, organism-based
Mus musculus [3] = assay: Activation of AMPK in normal lean C57BL/6 mouse assessed as increase in phosphorylated AMPK level in heart tissue at 100 mg/kg, ig administered for 4 weeks by Western blot analysis; type: functional, organism-based
Outline: (§2)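 Male C57BL/6 mice, 9 weeks old, dosed intragastrically once daily for 4 weeks alongside vehicle controls. Heart and skeletal muscle were homogenized in RIPA buffer with protease/phosphatase inhibitors and centrifuged at 10,600 g for 20 min. About 30 µg protein was blotted for p-AMPK and p-ACC and detected by ECL.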

[4] = Metabolic stability in ICR/CD-1 mouse liver microsomes assessed as intrinsic clearance preincubated for 5 mins followed by NADPH addition and measured up to 45 mins by LC/MS analysis; type: ADME, Microsome; conditions: time 50 min, read-out: CLH
Outline: (§3)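 Compound and liver microsomes in preheated potassium phosphate buffer, held at 37 °C for 5 min. Reaction started with NADPH and stopped at 0, 5, 15, 30 and 45 min with acetonitrile containing tolbutamide internal standard. Samples centrifuged at 6000 rpm for 15 min, supernatant analysed by LC/MS. Ketanserin run as assay control. Performed by a contract lab.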

A549 [5] = assay: Cytotoxicity against human A549 cells assessed as reduction in cell viability at 5 to 20 uM incubated for 72 hrs by MTT assay; type: cell-based; conditions: a549, 72 h, dose 5-20 µM
Outline: (§4)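 MTT viability assay in C2C12, HepG2 and A549 cells. Exposure was 24 h or 72 h for C2C12 and 72 h for HepG2 and A549. Three replicates per group, compared with the 0 μM group by Student's t test.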

[6] = Metabolic stability in human liver microsomes assessed as intrinsic clearance preincubated for 5 mins followed by NADPH addition and measured up to 45 mins by LC/MS analysis; type: ADME, Microsome; conditions: time 50 min, read-out: CLH; outline: as §3
[7] = Toxicity in C57BL/6 mouse assessed as change in gross morphology of heart at 50 to 200 mg/kg, ig administered for 4 weeks; type: organism-based; conditions: in vivo, po, 672 h, dose 50-200 mg/kg
Outline: (§5)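 Male C57BL/6 mice (6 per group) given 50, 100 or 200 mg/kg intragastrically daily for 4 weeks. Saline-perfused hearts were weighed and examined for gross morphology, with representative hearts chosen by similar body weight. Heart weight was expressed relative to body weight and to tibia length.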

[8] = Metabolic stability in human liver microsomes assessed as half life preincubated for 5 mins followed by NADPH addition and measured up to 45 mins by LC/MS analysis; type: ADME, Microsome; conditions: time 50 min
Outline: (§6)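 Compound was preincubated with mouse (ICR/CD-1) or human liver microsomes in potassium phosphate buffer at 37 °C for 5 min, then NADPH was added to start the reaction. Samples were quenched with acetonitrile containing tolbutamide internal standard at 0, 5, 15, 30 and 45 min. Parent compound measured by LC/MS; ketanserin served as control.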

Huh-7 [9] = assay: Activation of AMPK in human HuH-7 cells assessed as increase in ACC phosphorylation at 1 to 20 uM measured after 2 to 12 hrs by Western blotting analysis; type: cell-based; conditions: filed as activator, dose 1-20 µM, time 2-12 hrs
Outline: (§7)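 HepG2 and HuH-7 cells in medium with 10% FBS and penicillin/streptomycin at 37 °C, 5% CO₂. Treated with a range of concentrations for 2 h, or with 10 μM over a time course. Cells lysed in RIPA buffer with protease/phosphatase inhibitors; ~30 µg protein per lane blotted for p-AMPK, AMPK, p-ACC, ACC, with GAPDH or β-actin as loading control. Detected by ECL.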

C2C12 [10] = assay: Cytotoxicity against mouse C2C12 cells assessed as reduction in cell viability at 5 to 20 uM incubated for 24 to 72 hrs by MTT assay; type: cell-based; conditions: c2c12, 20 µM, dose lower 5 µM, time lower 24 hrs, dose upper 20 µM, time upper 72 hrs; outline: as §4
[11] = Inhibition of mitochondrial complex 1 in human HepG2 cells assessed as increase in AMP/ATP ratio at 10 uM; type: cell-based; conditions: hepg2, 10 µM
Outline: (§8)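 HepG2 cells treated with 10 μM or 0.5 μM compound, or DMSO. Cellular ADP:ATP and AMP:ATP ratios were measured. Three replicates, given as mean ± SD and compared by Student's t test.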

[12] = Toxicity in C57BL/6 mouse assessed as change in heart weight/tibia length ratio at 50 to 200 mg/kg, ig administered for 4 weeks; type: organism-based; conditions: in vivo, po, 672 h, dose 50-200 mg/kg; outline: as §5
[13] = Induction of cardiac hypertrophy in db/db mouse at 100 mg/kg, ig administered for 10 weeks; type: organism-based; conditions: in vivo, po, 1680 h
[14] = Inhibition of mitochondrial complex 1 in human HepG2 cells assessed as increase in ADP/ATP ratio at 10 uM; type: cell-based; conditions: hepg2, 10 µM; outline: as §8
HepG2 [15] = assay: Cytotoxicity against human HepG2 cells assessed as reduction in cell viability at 10 to 20 uM incubated for 72 hrs by MTT assay; type: cell-based; conditions: hepg2, 72 h, dose 10-20 µM; outline: as §4
Mus musculus [16] = assay: Activation of AMPK in normal lean C57BL/6 mouse assessed as increase in phosphorylated ACC level in heart tissue at 100 mg/kg, ig administered for 4 weeks by Western blot analysis; type: functional, organism-based; outline: as §2
[17] = Metabolic stability in ICR/CD-1 mouse liver microsomes assessed as compound remaining preincubated for 5 mins followed by NADPH addition and measured up to 45 mins by LC/MS analysis; type: ADME, Microsome; conditions: time 50 min, read-out: Stabilty; outline: as §6
A549 [18] = assay: Activation of AMPK in human A549 cells harboring mutant LKB1; type: cell-based
C2C12 [19] = assay: Activation of AMPK in mouse C2C12 cells with SiRNA-induced LKB1 knock down assessed as increase in ACC phosphorylation; type: cell-based
HepG2 [20] = assay: Activation of AMPK in human HepG2 cells assessed as increase in AMPK phosphorylation at 1 to 20 uM measured after 2 to 12 hrs by Western blotting analysis; type: cell-based; conditions: filed as activator, dose 1-20 µM, time 2-12 hrs; outline: as §7
Huh-7 [21] = assay: Activation of AMPK in human HuH-7 cells assessed as increase in AMPK phosphorylation at 1 to 20 uM measured after 2 to 12 hrs by Western blotting analysis; type: cell-based; conditions: filed as activator, dose 1-20 µM, time 2-12 hrs; outline: as §7
[22] = Toxicity in db/db mouse assessed as effect on serum ALT level at 100 mg/kg, ig administered for 10 weeks; type: organism-based; conditions: in vivo, po, 1680 h; outline: as §1

## CC(C)(Oc1ccc(Cl)cc1)C(=O)Nc1ccc(OCc2ccc(C#N)cc2)cc1
[1]
  Activity: Non-Toxic
BEAS-2B
  Activity: Active
Mus musculus [2]
  Activity: inactive
Mus musculus [3]
  Activity: inactive
[4]
  CLint scaled: 152 mL/min/kg
A549 [5]
  Activity: Non-Toxic
[6]
  CLint scaled: 18 mL/min/kg
[7]
  Activity: Non-Toxic
[8]
  half-life: 1.62 h
Huh-7 [9]
  Activity: Active
C2C12 [10]
  Activity: Non-Toxic
[11]
  inhibition (INH): Not Active
[12]
  Activity: Non-Toxic
[13]
  Activity: Non-Toxic
[14]
  inhibition (INH): Not Active
HepG2 [15]
  Activity: Toxic
Mus musculus [16]
  Activity: inactive
[17]
  remaining at 0.75 h: 39%
A549 [18]
  Activity: inactive
C2C12 [19]
  Activity: inactive
HepG2 [20]
  Activity: Active
Huh-7 [21]
  Activity: Active
[22]
  Activity: Non-Toxic
